Laboratory results published in ChEMBL document CHEMBL3112444, “Synthesis and anticancer activity of focused compound libraries from the natural product lead, oroidin” (2014).

Experiments:
[1] = Cytotoxicity against human SJ-G2 cells assessed as growth inhibition at 25 uM after 72 hrs by MTT assay relative to control; assay type: functional; conditions: SJ-G2, 72 h, read-out: GI
Method in brief: (§1)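 Cells in logarithmic growth kept in DMEM with 10% FBS, 10 mM sodium bicarbonate, penicillin 100 IU/mL, glutamine 4 mM, at 37 °C under 5% CO2. Plated in duplicate at 2500–4000 cells/well. Compound (30 mM DMSO stock) added 24 h after plating. MTT read at 540 nm after 72 h exposure.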

[2] = Cytotoxicity against human MIA cells assessed as growth inhibition at 25 uM after 72 hrs by MTT assay relative to control; assay type: functional; conditions: read-out: GI; method in brief: as §1
[3] = Cytotoxicity against human H460 cells assessed as growth inhibition at 25 uM after 72 hrs by MTT assay relative to control; assay type: functional; conditions: NCI-H460, 72 h, read-out: GI; method in brief: as §1
[4] = Cytotoxicity against mouse SMA cells assessed as growth inhibition at 25 uM after 72 hrs by MTT assay relative to control; assay type: functional; conditions: read-out: GI; method in brief: as §1
[5] = Cytotoxicity against human BE(2)-C cells assessed as growth inhibition at 25 uM after 72 hrs by MTT assay relative to control; assay type: functional; conditions: read-out: GI; method in brief: as §1
[6] = system: HT-29; test: Cytotoxicity against human HT-29 cells assessed as growth inhibition at 25 uM after 72 hrs by MTT assay relative to control; assay type: functional; conditions: HT-29, 72 h, read-out: GI; method in brief: as §1
[7] = system: DU-145; test: Cytotoxicity against human DU145 cells assessed as growth inhibition at 25 uM after 72 hrs by MTT assay relative to control; assay type: functional; conditions: DU-145, 72 h, read-out: GI; method in brief: as §1
[8] = system: A-431; test: Cytotoxicity against human A431 cells assessed as growth inhibition at 25 uM after 72 hrs by MTT assay relative to control; assay type: functional; conditions: A-431, 72 h, read-out: GI; method in brief: as §1
[9] = system: A2780; test: Cytotoxicity against human A2780 cells assessed as growth inhibition at 25 uM after 72 hrs by MTT assay relative to control; assay type: functional; conditions: A2780, 72 h, read-out: GI; method in brief: as §1
[10] = Cytotoxicity against human U87 cells assessed as growth inhibition at 25 uM after 72 hrs by MTT assay relative to control; assay type: functional, U-87MG ATCC; conditions: U-87 MG, read-out: GI; method in brief: as §1
[11] = system: SW480; test: Cytotoxicity against human SW480 cells assessed as growth inhibition at 25 uM after 72 hrs by MTT assay relative to control; assay type: functional; conditions: SW480, 72 h, read-out: GI; method in brief: as §1
[12] = system: MCF7; test: Cytotoxicity against human MCF7 cells assessed as growth inhibition at 25 uM after 72 hrs by MTT assay relative to control; assay type: functional; conditions: MCF7, 72 h, read-out: GI; method in brief: as §1

SMILES | inhibition of growth at 25 µM [1] [%] | inhibition of growth at 25 µM [2] [%] | inhibition of growth at 25 µM [3] [%] | inhibition of growth at 25 µM [4] [%] | inhibition of growth at 25 µM [5] [%] | inhibition of growth at 25 µM [6] [%] | inhibition of growth at 25 µM [7] [%] | inhibition of growth at 25 µM [8] [%] | inhibition of growth at 25 µM [9] [%] | inhibition of growth at 25 µM [10] [%] | inhibition of growth at 25 µM [11] [%] | inhibition of growth at 25 µM [12] [%]
COc1ccc(CNC(=O)c2ccc[nH]2)cc1 | < 0 | 6 | 2 | < 0 | < 0 | 3 | 8 | < 0 | 6 | < 0 | 10 | 5
O=C(NCCc1ccc2ccccc2c1)c1cc(Br)c(Br)[nH]1 | 10 | 21 | 12 | 17 | < 0 | 28 | 14 | 15 | 52 | < 0 | < 0 | 53
O=C(NCC(c1ccccc1)c1ccccc1)c1ccc[nH]1 | 53 | 32 | 11 | 15 | < 0 | 29 | 8 | 30 | 27 | 14 | < 0 | 52
O=C(NCCCn1cccn1)c1ccc[nH]1 | < 0 | 19 | 14 | 8 | 1 | 4 | 7 | 1 | 10 | 9 | 9 | 7
O=C(NCCCn1cccn1)c1cc(Br)c(Br)[nH]1 | < 0 | 3 | 14 | 6 | 6 | 4 | 5 | 3 | 15 | < 0 | < 0 | 12
Cc1nccn1CCCNC(=O)c1ccc[nH]1 | < 0 | 4 | 3 | < 0 | < 0 | 5 | 5 | < 0 | 1 | 3 | 7 | 8
Cc1nccn1CCCNC(=O)c1cc(Br)c(Br)[nH]1 | 10 | 15 | 22 | 11 | 20 | 10 | 28 | 11 | 21 | < 0 | 26 | 36
O=C(NCCc1c[nH]cn1)c1ccc[nH]1 | < 0 | 7 | 0 | 0 | < 0 | 11 | 5 | 3 | 11 | 6 | 1 | 1
O=C(NCCc1c[nH]cn1)c1cc(Br)c(Br)[nH]1 | 11 | 20 | 35 | 18 | 13 | 11 | < 0 | 2 | 37 | 5 | 12 | 23
O=C(NCc1ccc(Cl)c(Cl)c1)c1ccc[nH]1 | 11 | < 0 | 14 | 17 | < 0 | 14 | < 0 | 6 | 15 | 4 | < 0 | 7
COc1ccc(CNC(=O)c2cc(Br)c(Br)[nH]2)cc1 | 4 | 14 | 13 | 23 | < 0 | 14 | < 0 | 12 | 48 | < 0 | < 0 | 30
O=C(NCCc1ccc(O)cc1)c1ccc[nH]1 | 11 | 6 | 2 | < 1 | < 0 | 3 | < 0 | < 0 | 18 | 2 | 5 | 8
CCc1ccc(CCNC(=O)c2ccc[nH]2)cc1 | < 0 | 12 | 3 | 8 | < 0 | 22 | 1 | 0 | < 0 | 0 | < 0 | 19
CCc1ccc(CCNC(=O)c2cc(Br)c(Br)[nH]2)cc1 | 22 | 31 | 23 | 79 | 20 | 81 | 7 | 22 | 67 | 6 | 5 | 88
O=C(NCCc1ccc2ccccc2c1)c1ccc[nH]1 | 8 | 20 | 23 | 16 | < 0 | 19 | 20 | 8 | 13 | < 1 | 3 | 23
